Results published in ChEMBL document CHEMBL1130421, “A facile, alternative synthesis of 4'-thioarabinonucleosides and their biological activities” (J Med Chem, 1997).
Converted amounts (≈) assume the structure as drawn.

Experiments:
[1] = test system: Human alphaherpesvirus 3; assay: Antiviral activity against varicella zoster virus (VZV) Oka strain in HEL ([…]) cells.; format: functional; conditions: Human alphaherpesvirus 3, HEL; read-out: ED50 (the source's name)
[2] = test system: CCRF-HSB-2; assay: Antiproliferative effects on CCRF-HSB-2 (human leukemia) cells.; format: functional, cell-based
In short: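 CCRF-HSB-2 cells at 1.1 × 10⁵ cells/mL in RPMI 1640 + 10% FBS. Compound added in medium or PBS as serial 0.5 log₁₀ dilutions. Incubated 3 days at 37 °C, 5% CO₂. MTT then added for another 4 h; formazan solubilized in acidic DMF/SDS. A570 read against 690 nm reference. IC50 read graphically from dose-inhibition curve.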

[3] = test system: Human alphaherpesvirus 1; assay: Antiviral activity against herpes simplex virus-1 VR-3 strain in HEL ([…]) cells.; format: functional; conditions: Human alphaherpesvirus 1, HEL; read-out: ED50 (the source's name)
In short: (§1)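 Plaque reduction assay in HEL cells. Strains: HSV-1 VR-3, HSV-2 MS, HCMV AD 169. Run as described earlier.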

[4] = test system: Human betaherpesvirus 5; assay: Antiviral activity against human cytomegalovirus (HCMV) AD 169 strain HEL ([…]) cells.; format: functional; conditions: Human betaherpesvirus 5, HEL; read-out: ED50 (the source's name); in short: as §1
[5] = test system: Human alphaherpesvirus 2; assay: Antiviral activity against herpes simplex virus-2 (HSV-2) Ms strain in HEL ([…]) cells.; format: functional; conditions: Human alphaherpesvirus 2, HEL; read-out: ED50 (the source's name); in short: as §1

| EC50 [1] | IC50 [2] | EC50 [3] | EC50 [4] | EC50 [5] | SMILES |
| --- | --- | --- | --- | --- | --- |
| > 50 µg/mL | > 100 µg/mL | 0.97 µg/mL (≈ 3.02 µM) | > 50 µg/mL | 71 µg/mL (≈ 221 µM) | O=c1[nH]c(=O)n([C@@H]2S[C@H](CO)[C@@H](O)[C@@H]2O)cc1/C=C/Cl |
| > 50 µg/mL | > 100 µg/mL | > 100 µg/mL | > 50 µg/mL | > 100 µg/mL | O=c1[nH]c(=O)n([C@H]2S[C@H](CO)[C@@H](O)[C@@H]2O)cc1I |
| 0.11 µg/mL (≈ 0.368 µM) | 0.29 µg/mL (≈ 0.969 µM) | 0.49 µg/mL (≈ 1.64 µM) | 0.01 µg/mL (≈ 0.0334 µM) | 0.59 µg/mL (≈ 1.97 µM) | Nc1nc(O)c2ncn([C@@H]3S[C@H](CO)[C@@H](O)[C@@H]3O)c2n1 |
| > 50 µg/mL | > 100 µg/mL | > 100 µg/mL | > 50 µg/mL | > 100 µg/mL | Nc1nc(N)c2ncn([C@H]3S[C@H](CO)[C@@H](O)[C@@H]3O)c2n1 |
| > 50 µg/mL | > 100 µg/mL | > 100 µg/mL | > 50 µg/mL | > 100 µg/mL | O=c1[nH]c(=O)n([C@H]2S[C@H](CO)[C@@H](O)[C@@H]2O)cc1/C=C/Cl |
| 0.2 µg/mL (≈ 0.548 µM) | > 100 µg/mL | 0.82 µg/mL (≈ 2.25 µM) | > 50 µg/mL | 58 µg/mL (≈ 159 µM) | O=c1[nH]c(=O)n([C@@H]2S[C@H](CO)[C@@H](O)[C@@H]2O)cc1/C=C/Br |
| > 50 µg/mL | > 100 µg/mL | > 100 µg/mL | > 50 µg/mL | > 100 µg/mL | O=c1[nH]c(=O)n([C@H]2S[C@H](CO)[C@@H](O)[C@@H]2O)cc1/C=C/Br |
| > 50 µg/mL | > 100 µg/mL | > 100 µg/mL | > 50 µg/mL | > 100 µg/mL | CCc1cn([C@H]2S[C@H](CO)[C@@H](O)[C@@H]2O)c(=O)[nH]c1=O |
| > 50 µg/mL | > 100 µg/mL | > 100 µg/mL | > 50 µg/mL | > 100 µg/mL | Nc1ncnc2c1ncn2[C@H]1S[C@H](CO)[C@@H](O)[C@@H]1O |
| 6.6 µg/mL (≈ 24.1 µM) | > 100 µg/mL | 0.77 µg/mL (≈ 2.81 µM) | 44 µg/mL (≈ 160 µM) | 4.6 µg/mL (≈ 16.8 µM) | Cc1cn([C@@H]2S[C@H](CO)[C@@H](O)[C@@H]2O)c(=O)[nH]c1=O |
| 27.1 µg/mL (≈ 70.2 µM) | > 100 µg/mL | 3.5 µg/mL (≈ 9.06 µM) | > 50 µg/mL | 13.6 µg/mL (≈ 35.2 µM) | O=c1[nH]c(=O)n([C@@H]2S[C@H](CO)[C@@H](O)[C@@H]2O)cc1I |
| 1.85 µg/mL (≈ 6.53 µM) | 14.8 µg/mL (≈ 52.2 µM) | 18.4 µg/mL (≈ 64.9 µM) | 1.36 µg/mL (≈ 4.8 µM) | 13.5 µg/mL (≈ 47.7 µM) | Nc1ncnc2c1ncn2[C@@H]1S[C@H](CO)[C@@H](O)[C@@H]1O |
| > 50 µg/mL | 42 µg/mL (≈ 153 µM) | > 100 µg/mL | > 50 µg/mL | > 100 µg/mL | Cc1cn([C@H]2S[C@H](CO)[C@@H](O)[C@@H]2O)c(=O)[nH]c1=O |
| > 50 µg/mL | > 100 µg/mL | 0.43 µg/mL (≈ 1.49 µM) | > 50 µg/mL | 6.5 µg/mL (≈ 22.5 µM) | CCc1cn([C@@H]2S[C@H](CO)[C@@H](O)[C@@H]2O)c(=O)[nH]c1=O |
| 0.11 µg/mL (≈ 0.369 µM) | 0.2 µg/mL (≈ 0.67 µM) | 0.52 µg/mL (≈ 1.74 µM) | 0.022 µg/mL (≈ 0.0737 µM) | 0.4 µg/mL (≈ 1.34 µM) | Nc1nc(N)c2ncn([C@@H]3S[C@H](CO)[C@@H](O)[C@@H]3O)c2n1 |
|  | > 100 µg/mL | 0.14 µg/mL (≈ 0.622 µM) | 6.9 µg/mL (≈ 30.6 µM) | 0.23 µg/mL (≈ 1.02 µM) | Nc1nc2c(ncn2COCCO)c(=O)[nH]1 [ACYCLOVIR] |
|  | 0.0086 µg/mL (≈ 0.0354 µM) |  |  |  | Nc1ccn([C@@H]2O[C@H](CO)[C@@H](O)[C@@H]2O)c(=O)n1 [CYTARABINE] |
| 0.21 µg/mL (≈ 0.823 µM) | 17 µg/mL (≈ 66.6 µM) | 0.016 µg/mL (≈ 0.0627 µM) | 0.21 µg/mL (≈ 0.823 µM) | 0.039 µg/mL (≈ 0.153 µM) | Nc1nc2c(ncn2COC(CO)CO)c(=O)[nH]1 [GANCICLOVIR] |
| 0.0013 µg/mL (≈ 0.00372 µM) | > 100 µg/mL | 0.036 µg/mL (≈ 0.103 µM) | > 50 µg/mL | 62 µg/mL (≈ 178 µM) | O=c1[nH]c(=O)n([C@@H]2O[C@H](CO)[C@@H](O)[C@@H]2O)cc1/C=C/Br [SORIVUDINE] |
| 1.17 µg/mL (≈ 4.38 µM) | 12.9 µg/mL (≈ 48.3 µM) | 17.1 µg/mL (≈ 64 µM) | 6.45 µg/mL (≈ 24.1 µM) | 6.6 µg/mL (≈ 24.7 µM) | Nc1ncnc2c1ncn2[C@@H]1O[C@H](CO)[C@@H](O)[C@@H]1O [VIDARABINE] |
